Test results reported in ChEMBL document CHEMBL5724801, “EUbOPEN Chemogenomics Library - Multiplex” (2024).
Several values for one entry are separate records, joined by “and”; a condition that tells them apart may be missing. Equal values may be shown once.

Columns and labels:
HEK-293T = experiment: Multiplex assay against HEK293T; type: toxicity, cell-based; details: human
Outline: (§1)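 Hoechst33342, BioTracker Green Microtubule Cytoskeleton Dye, MitoTracker Red and Annexin V Alexa Fluor 680 were added to live cells at seeding, and imaging on a CQ1 microscope at 37°C and 5% CO2 followed compound addition. Gating by CellPathfinder machine learning separated cells into Hoechst high-intensity objects or normal cells, then normal cells into healthy, pyknosed or fragmented nuclei, then pyknosed cells into mitotic or apoptotic. Per cents of healthy-nucleus cells are reported for the tubulin, mitochondrial-mass and membrane-permeability phenotypes.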

U2OS = experiment: Multiplex assay against U2OS; type: toxicity, cell-based; details: human; outline: as §1
[1] = 24 h, 10 µM, compound concentration 10 uM
[2] = 48 h, 1 µM, compound concentration 1 uM
[3] = 48 h, 10 µM, compound concentration 10 uM
[4] = 12 h, 1 µM, compound concentration 1 uM
[5] = 12 h, 10 µM, compound concentration 10 uM
[6] = 24 h, 1 µM, compound concentration 1 uM

Compound: CC(=O)NCC(=O)N1[C@@H]2CC[C@H]1c1ccc(Nc3ncc(C(F)(F)F)c(NC4CCC4)n3)cc12 [PF-03814735]
- Population Fragmented Nuclei (%) (HEK-293T; [1]): 0.99% and 0.8%
- Population Hoechst High Intensity Objects (%) (HEK-293T; [1]): 0%
- Population Membrane Permeable-Phenotype (%) (HEK-293T; [1]): 0%
- Population Mitochondria Different-Phenotype (%) (HEK-293T; [1]): 90.53% and 33.33%
- Population Mitotic Cells (%) (HEK-293T; [1]): 34.91% and 49.57%
- Population Normal (%) (HEK-293T; [1]): 100%
- Population Pyknosed Nuclei (%) (HEK-293T; [1]): 52.22% and 92%
- Total Cell Count (HEK-293T; [1]): 203 and 125
- Population Apoptotic (%) (HEK-293T; [2]): 15.15% and 12.5%
- Population Fragmented Nuclei (%) (HEK-293T; [2]): 5.66% and 2.01%
- Population Healthy Nuclei (%) (HEK-293T; [2]): 86.88% and 71.14%
- Population Hoechst High Intensity Objects (%) (HEK-293T; [2]): 0%
- Population Membrane Permeable-Phenotype (%) (HEK-293T; [2]): 3.65% and 1.89%
- Population Mitotic Cells (%) (HEK-293T; [2]): 84.85% and 87.5%
- Population Normal (%) (HEK-293T; [2]): 100%
- Total Cell Count (HEK-293T; [2]): 442 and 149
- Population Apoptotic (%) (HEK-293T; [3]): 68.24% and 37.78%
- Population Fragmented Nuclei (%) (HEK-293T; [3]): 2.53% and 2.44%
- Population Healthy Nuclei (%) (HEK-293T; [3]): 61.6% and 24.39%
- Population Hoechst High Intensity Objects (%) (HEK-293T; [3]): 0%
- Population Membrane Permeable-Phenotype (%) (HEK-293T; [3]): 0.68% and 0%
- Population Mitochondria Different-Phenotype (%) (HEK-293T; [3]): 97.95% and 76.67%
- Population Mitotic Cells (%) (HEK-293T; [3]): 31.76% and 62.22%
- Population Normal (%) (HEK-293T; [3]): 100%
- Population Pyknosed Nuclei (%) (HEK-293T; [3]): 35.86% and 73.17%
- Total Cell Count (HEK-293T; [3]): 237 and 123
- Population Apoptotic (%) (U2OS; [4]): 43.59% and 56.25%
- Population Fragmented Nuclei (%) (U2OS; [4]): 3.86% and 3.61%
- Population Healthy Nuclei (%) (U2OS; [4]): 82.46% and 86.75%
- Population Hoechst High Intensity Objects (%) (U2OS; [4]): 0%
- Population Membrane Permeable-Phenotype (%) (U2OS; [4]): 2.55% and 3.47%
- Population Mitochondria Different-Phenotype (%) (U2OS; [4]): 0% and 6.25%
- Population Mitotic Cells (%) (U2OS; [4]): 56.41% and 43.75%
- Population Normal (%) (U2OS; [4]): 100%
- Population Pyknosed Nuclei (%) (U2OS; [4]): 13.68% and 9.64%
- Population Tubulin-Different-Phenotype (%) (U2OS; [4]): 2.55% and 1.39%
- Total Cell Count (U2OS; [4]): 285 and 166
- Population Apoptotic (%) (U2OS; [5]): 36.84% and 50%
- Population Fragmented Nuclei (%) (U2OS; [5]): 4.71% and 6.5%
- Population Healthy Nuclei (%) (U2OS; [5]): 58.45% and 47.97%
- Population Hoechst High Intensity Objects (%) (U2OS; [5]): 0.28% and 0%
- Population Membrane Permeable-Phenotype (%) (U2OS; [5]): 5.69% and 15.25%
- Population Mitotic Cells (%) (U2OS; [5]): 63.16% and 50%
- Population Normal (%) (U2OS; [5]): 99.72% and 100%
- Population Pyknosed Nuclei (%) (U2OS; [5]): 36.84% and 45.53%
- Population Tubulin-Different-Phenotype (%) (U2OS; [5]): 7.58% and 8.47%
- Total Cell Count (U2OS; [5]): 362 and 123
- Population Apoptotic (%) (U2OS; [6]): 52.86% and 55.56%
- Population Fragmented Nuclei (%) (U2OS; [6]): 3.18% and 2.94%
- Population Healthy Nuclei (%) (U2OS; [6]): 72.08% and 75.88%
- Population Hoechst High Intensity Objects (%) (U2OS; [6]): 0.35% and 0%
- Population Membrane Permeable-Phenotype (%) (U2OS; [6]): 1.96% and 5.43%
- Population Mitochondria Different-Phenotype (%) (U2OS; [6]): 0% and 7.75%
- Population Mitotic Cells (%) (U2OS; [6]): 47.14% and 44.44%
- Population Normal (%) (U2OS; [6]): 99.65% and 100%
- Population Pyknosed Nuclei (%) (U2OS; [6]): 24.73% and 21.18%
- Population Tubulin-Different-Phenotype (%) (U2OS; [6]): 0.49% and 3.88%
- Total Cell Count (U2OS; [6]): 284 and 170
- Population Apoptotic (%) (U2OS; [1]): 67.23% and 80%
- Population Fragmented Nuclei (%) (U2OS; [1]): 5.92% and 4.1%
- Population Healthy Nuclei (%) (U2OS; [1]): 27.04% and 26.23%
- Population Hoechst High Intensity Objects (%) (U2OS; [1]): 0% and 0.81%
- Population Membrane Permeable-Phenotype (%) (U2OS; [1]): 10.42% and 12.5%
- Population Mitotic Cells (%) (U2OS; [1]): 32.77% and 20%
- Population Normal (%) (U2OS; [1]): 100% and 99.19%
- Population Pyknosed Nuclei (%) (U2OS; [1]): 67.04% and 69.67%
- Total Cell Count (U2OS; [1]): 355 and 123
- Population Apoptotic (%) (U2OS; [2]): 69.39% and 73.33%
- Population Fragmented Nuclei (%) (U2OS; [2]): 2.78% and 6.88%
- Population Healthy Nuclei (%) (U2OS; [2]): 63.19% and 55.62%
- Population Hoechst High Intensity Objects (%) (U2OS; [2]): 0.69% and 0%
- Population Membrane Permeable-Phenotype (%) (U2OS; [2]): 3.85% and 7.87%
- Population Mitochondria Different-Phenotype (%) (U2OS; [2]): 0% and 15.73%
- Population Mitotic Cells (%) (U2OS; [2]): 30.61% and 26.67%
- Population Normal (%) (U2OS; [2]): 99.31% and 100%
- Population Pyknosed Nuclei (%) (U2OS; [2]): 34.03% and 37.5%
- Population Tubulin-Different-Phenotype (%) (U2OS; [2]): 6.04% and 10.11%
- Total Cell Count (U2OS; [2]): 290 and 160
- Population Apoptotic (%) (U2OS; [3]): 78.97% and 93.41%
- Population Fragmented Nuclei (%) (U2OS; [3]): 6.71% and 1.74%
- Population Healthy Nuclei (%) (U2OS; [3]): 14.29% and 19.13%
- Population Hoechst High Intensity Objects (%) (U2OS; [3]): 0%
- Population Membrane Permeable-Phenotype (%) (U2OS; [3]): 18.37% and 31.82%
- Population Mitochondria Different-Phenotype (%) (U2OS; [3]): 14.29% and 4.55%
- Population Normal (%) (U2OS; [3]): 100%
- Population Pyknosed Nuclei (%) (U2OS; [3]): 79.01% and 79.13%
- Total Cell Count (U2OS; [3]): 343 and 115
